Measurements published in ChEMBL document CHEMBL3352795, “Discovery of novel 1,5-benzodiazepine-2,4-dione derivatives as potential anticancer agents” (Bioorg Med Chem Lett, 2014).
In brackets after ≈: the same amount, converted by molar mass.

How the values were obtained:
Type in all cases: functional, cell-based
A549 = test: Anticancer activity against human A549 cells assessed as growth inhibition after 48 hrs by MTT assay; conditions: A549, 48 h
Outline: (§1)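 Standard MTT assay on cells incubated with compound for 48 h, with 5-fluorouracil as the positive control. Results are reported as IC50.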

MCF7 = test: Anticancer activity against human MCF7 cells assessed as growth inhibition after 48 hrs by MTT assay; conditions: MCF7, 48 h; outline: as §1
[1] = Anticancer activity against human HCT116 cells assessed as growth inhibition after 48 hrs by MTT assay; conditions: HCT-116, 48 h; outline: as §1
HeLa = test: Anticancer activity against human HeLa cells assessed as growth inhibition after 48 hrs by MTT assay; outline: as §1
[2] = Anticancer activity against mouse LL/2 cells assessed as growth inhibition after 48 hrs by MTT assay; conditions: Lewis lung carcinoma; outline: as §1

SMILES	IC50 (A549)	IC50 (MCF7)	IC50 [1]	IC50 (HeLa)	IC50 [2]
CC(C)NC(=O)c1cccc2c1NC(=O)C(C(C)(C)C(=O)NCc1ccccc1)C(=O)N2 (centres undefined)	> 100 µg/mL				
CC(C)(C)NC(=O)c1cccc2c1NC(=O)C(C(C)(C)C(=O)NCc1ccccc1)C(=O)N2 (centres undefined)	> 100 µg/mL				
CC(C)(C(=O)NCc1ccccc1)C1C(=O)Nc2cccc(C(=O)NC3CC3)c2NC1=O (centres undefined)	> 100 µg/mL				
CC(C)(C(=O)NCc1ccccc1)C1C(=O)Nc2cccc(C(=O)NCc3ccccc3)c2NC1=O (centres undefined)	45.3 µg/mL (≈ 93.5 µM)	91.2 µg/mL (≈ 188 µM)	85 µg/mL (≈ 175 µM)	42 µg/mL (≈ 86.7 µM)	48.5 µg/mL (≈ 100 µM)
CC(C)(C(=O)NCc1ccccc1)C1C(=O)Nc2cccc(C(=O)NCc3cccc(C(F)(F)F)c3)c2NC1=O (centres undefined)	80.5 µg/mL (≈ 146 µM)	36.1 µg/mL (≈ 65.3 µM)	46.1 µg/mL (≈ 83.4 µM)	8.1 µg/mL (≈ 14.7 µM)	30.5 µg/mL (≈ 55.2 µM)
Cc1ccc(CNC(=O)c2cccc3c2NC(=O)C(C(C)(C)C(=O)NCc2ccccc2)C(=O)N3)cc1Cl (centres undefined)	59.4 µg/mL (≈ 111 µM)	87 µg/mL (≈ 163 µM)	> 100 µg/mL	16.7 µg/mL (≈ 31.3 µM)	58.3 µg/mL (≈ 109 µM)
CC(C)(C(=O)NCc1ccccc1)C1C(=O)Nc2cccc(C(=O)NCc3ccc(F)c(Cl)c3)c2NC1=O (centres undefined)	68.1 µg/mL (≈ 127 µM)	68.2 µg/mL (≈ 127 µM)	49.9 µg/mL (≈ 92.9 µM)	21.1 µg/mL (≈ 39.3 µM)	66.8 µg/mL (≈ 124 µM)
Cc1ccc(CNC(=O)c2cccc3c2NC(=O)C(C(C)(C)C(=O)NCc2ccccc2)C(=O)N3)cc1 (centres undefined)	> 100 µg/mL				
CC(C)(C(=O)NCc1ccccc1)C1C(=O)Nc2cccc(C(=O)NCc3cc(F)ccc3F)c2NC1=O (centres undefined)	43.1 µg/mL (≈ 82.8 µM)	74.8 µg/mL (≈ 144 µM)	80.1 µg/mL (≈ 154 µM)	25.1 µg/mL (≈ 48.2 µM)	40.2 µg/mL (≈ 77.2 µM)
CC(C)(C(=O)NCc1ccccc1)C1C(=O)Nc2cccc(C(=O)NCc3c(F)ccc(F)c3F)c2NC1=O (centres undefined)	97.7 µg/mL (≈ 181 µM)				
CC(C)(C(=O)NCc1ccccc1)C1C(=O)Nc2cccc(C(=O)NCc3ccccn3)c2NC1=O (centres undefined)	> 100 µg/mL				
CC(C)(C(=O)NCc1ccccc1)C1C(=O)Nc2cccc(C(=O)Nc3ccccc3)c2NC1=O (centres undefined)	85.3 µg/mL (≈ 181 µM)	21.3 µg/mL (≈ 45.3 µM)	26.6 µg/mL (≈ 56.5 µM)	41.9 µg/mL (≈ 89 µM)	29.3 µg/mL (≈ 62.3 µM)
CC(C)(C(=O)NCc1ccccc1)C1C(=O)Nc2cccc(C(=O)Nc3cccc(C(F)(F)F)c3)c2NC1=O (centres undefined)	27.8 µg/mL (≈ 51.6 µM)	10 µg/mL (≈ 18.6 µM)	20.5 µg/mL (≈ 38.1 µM)	42 µg/mL (≈ 78 µM)	17.6 µg/mL (≈ 32.7 µM)
CC(C)(C(=O)NCc1ccccc1)C1C(=O)Nc2cccc(C(=O)Nc3cccc(Cl)c3)c2NC1=O (centres undefined)	56.2 µg/mL (≈ 111 µM)	11.2 µg/mL (≈ 22.2 µM)	17.3 µg/mL (≈ 34.3 µM)	24 µg/mL (≈ 47.5 µM)	17.1 µg/mL (≈ 33.9 µM)
CC(C)(C(=O)NCc1ccccc1)C1C(=O)Nc2cccc(C(=O)Nc3ccccc3F)c2NC1=O (centres undefined)	96.1 µg/mL (≈ 197 µM)				
CC(C)(C(=O)NCc1ccccc1)C1C(=O)Nc2cccc(C(=O)Nc3ccc(C(F)(F)F)cc3)c2NC1=O (centres undefined)	> 100 µg/mL				
CC(C)(C(=O)NCc1ccccc1)C1C(=O)Nc2cccc(C(=O)Nc3cccc(F)c3F)c2NC1=O (centres undefined)	80.4 µg/mL (≈ 159 µM)	21 µg/mL (≈ 41.5 µM)	25 µg/mL (≈ 49.4 µM)	37.8 µg/mL (≈ 74.6 µM)	32.9 µg/mL (≈ 65 µM)
CC(C)(C(=O)NCc1ccccc1)C1C(=O)Nc2cccc(C(=O)Nc3ccc(F)cc3F)c2NC1=O (centres undefined)	> 100 µg/mL				
CC(C)(C(=O)NCc1ccccc1)C1C(=O)Nc2cccc(C(=O)Nc3cc(Cl)ccc3F)c2NC1=O (centres undefined)	63.3 µg/mL (≈ 121 µM)	20.4 µg/mL (≈ 39 µM)	21.3 µg/mL (≈ 40.7 µM)	35.4 µg/mL (≈ 67.7 µM)	19.3 µg/mL (≈ 36.9 µM)
CC(C)(C(=O)NCc1ccccc1)C1C(=O)Nc2cccc(C(=O)Nc3ccc(F)c(F)c3F)c2NC1=O (centres undefined)	> 100 µg/mL				
O=c1[nH]cc(F)c(=O)[nH]1 [FLUOROURACIL]		12.1 µg/mL (≈ 93 µM)	4.8 µg/mL (≈ 36.9 µM)	5.7 µg/mL (≈ 43.8 µM)	2.9 µg/mL (≈ 22.3 µM)
